From ChEMBL document CHEMBL4266039, “Overcoming Time-Dependent Inhibition (TDI) of Cytochrome P450 3A4 (CYP3A4) Resulting from Bioactivation of a Fluoropyrimidine Moiety” (J Med Chem, 2018) come the findings set out here.

The target of one data set is Cytochrome P450 3A4 (Homo sapiens, UniProt P08684). The data set can be described thus: Inhibition of CYP3A4 in human liver microsomes using testosterone as substrate preincubated for 30 mins followed by substrate/NADPH addition measured after 10 mins by LC-MS/MS analysis. The format is ADME. Background: Liver microsomes are a subcellular fraction often used to study metabolism.
Cytochrome P450 3A4, sequence (P08684 whole entry): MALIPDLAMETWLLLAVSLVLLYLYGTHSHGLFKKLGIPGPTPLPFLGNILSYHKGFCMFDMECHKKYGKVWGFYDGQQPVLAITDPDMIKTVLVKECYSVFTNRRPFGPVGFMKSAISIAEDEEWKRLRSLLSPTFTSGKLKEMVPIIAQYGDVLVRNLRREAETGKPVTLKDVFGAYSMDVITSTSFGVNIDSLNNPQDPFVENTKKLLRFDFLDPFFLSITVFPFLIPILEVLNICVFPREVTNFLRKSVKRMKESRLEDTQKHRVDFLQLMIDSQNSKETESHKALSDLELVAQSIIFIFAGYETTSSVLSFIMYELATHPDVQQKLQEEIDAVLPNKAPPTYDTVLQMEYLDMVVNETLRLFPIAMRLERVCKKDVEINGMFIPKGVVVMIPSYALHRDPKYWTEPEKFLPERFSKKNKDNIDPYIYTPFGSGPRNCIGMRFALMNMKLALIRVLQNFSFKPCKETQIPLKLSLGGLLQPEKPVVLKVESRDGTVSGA

In data set [1] the test system is Rattus norvegicus. The experiment in a line: Anti-alzheimer activity in rat assessed as reduction in amyloid beta40 levels in cerebrospinal fluid at 30 mg/kg, po relative to control. Type of data set: functional. Also noted: scale not given: the % may be the effect or the level left.
In the next data set the target is Beta-secretase 1 (Homo sapiens, UniProt P56817). The experiment in a line: Inhibition of purified human BACE1.
Beta-secretase 1, sequence (P56817 whole entry): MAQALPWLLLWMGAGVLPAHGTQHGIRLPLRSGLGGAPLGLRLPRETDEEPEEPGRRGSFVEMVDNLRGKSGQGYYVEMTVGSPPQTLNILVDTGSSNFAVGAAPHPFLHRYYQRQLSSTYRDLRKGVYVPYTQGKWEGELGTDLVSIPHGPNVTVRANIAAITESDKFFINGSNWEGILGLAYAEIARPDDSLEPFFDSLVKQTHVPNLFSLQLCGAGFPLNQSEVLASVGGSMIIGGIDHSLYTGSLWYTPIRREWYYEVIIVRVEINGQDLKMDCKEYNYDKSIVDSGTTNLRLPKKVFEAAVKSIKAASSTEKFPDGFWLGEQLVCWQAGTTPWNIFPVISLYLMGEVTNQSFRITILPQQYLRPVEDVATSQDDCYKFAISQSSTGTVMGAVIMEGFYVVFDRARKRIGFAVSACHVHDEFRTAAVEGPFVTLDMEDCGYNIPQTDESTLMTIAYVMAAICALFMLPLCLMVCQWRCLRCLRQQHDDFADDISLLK
In data set [2] the test system is Rattus norvegicus. The data set can be described thus: Anti-alzheimer activity in rat assessed as reduction in amyloid beta40 levels in cerebrospinal fluid at 10 mg/kg, po relative to control. Also noted: scale not given: the % may be the effect or the level left. Type of data set: functional.
Data set [3] in a line: AUC (0 to infinity) in Han Wistar rat at 10 mg/kg, po. Type of data set: ADME, organism-based. Also noted: dose 10 mg/kg, route oral, time infinity. As to conditions: in vivo. In short, it runs like this: (§1)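 Wistar Han rats received a single oral dose of 10 mg/kg. AUC(0-∞), Cmax and oral bioavailability (F%) were derived from this oral arm.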
A short description of data set [4]: Cmax in Han Wistar rat at 10 mg/kg, po. Type of data set: ADME, organism-based. Also noted: dose 10 mg/kg, route oral. To be noted: in vivo. In short, it runs like this:
as §1

A short description of data set [5]: Oral bioavailability in Han Wistar rat at 10 mg/kg. The format is ADME, organism-based. To be noted: in vivo. In short, it runs like this:
as §1

Data set [6] in a line: Clearance in Han Wistar rat at 2 mg/kg, iv. The format is ADME, organism-based. To be noted: in vivo. In short, it runs like this:
(§2)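 Same Wistar Han rat PK study, intravenous arm at 2 mg/kg. Clearance, Vd,ss and t1/2 were taken from the iv data.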

A short description of data set [7]: Volume of distribution at steady state in Han Wistar rat at 2 mg/kg, iv. The format is ADME, organism-based. To be noted: in vivo, read-out: Vdss. The method in brief:
as §2

Data set [8] is described as follows: Half life in Han Wistar rat at 2 mg/kg, iv. The format is ADME, organism-based. To be noted: in vivo. In short, it runs like this: as §2
Data set [9] is described as follows: Protein binding in rat plasma. The format is ADME, cell-free. To be noted: read-out: PPB (converted).

Broadly, the IC50 is the concentration that gives 50% inhibition. On to `CN1C(=O)[C@@H]2CN(c3ccc(F)cc3)C[C@]2(c2cc(-c3cccc(C#N)c3)cs2)N=C1N`, for which the IC50 against Cytochrome P450 3A4 was above 30000 nM.

Consider `CN1C(=O)[C@@H]2CN(c3ncccn3)C[C@]2(c2cc(-c3cccc(C#N)c3)cs2)N=C1N`, for which, at Cytochrome P450 3A4, the IC50 was above 30000 nM.

With `COc1nc(N2C[C@H]3C(=O)N(C)C(=N)N[C@@]3(c3cc(-c4cccc(C#N)c4)cs3)C2)ncc1F`, the Activity in the data set with Rattus norvegicus [1] amounted to 45%.

One may read the Ki as a measure of affinity in units of concentration, obtained from inhibition or displacement. As to `CCCOc1nc(N2C[C@H]3C(=O)N(C)C(=N)N[C@@]3(c3cc(-c4cccc(C#N)c4)cs3)C2)ncc1F`, the IC50 against Cytochrome P450 3A4 worked out at 1200 nM. Besides, in the data set on Rattus norvegicus [1], the Activity amounted to 12%. Besides, the Ki at Beta-secretase 1 was determined as 1 nM.

For `CN1C(=N)N[C@@]2(c3cc(-c4cccc(C#N)c4)cs3)CN(c3ncc(F)c(N4CCOCC4)n3)C[C@H]2C1=O`, the IC50 at Cytochrome P450 3A4 is above 30000 nM. Also, the Activity with Rattus norvegicus [2] worked out at 17%. Further, the Ki at Beta-secretase 1 stood at 1 nM.

For the compound `COc1cc(C#N)cc(-c2csc([C@]34CN(c5ncc(F)cn5)C[C@H]3C(=O)N(C)C(=N)N4)c2)c1`, on Cytochrome P450 3A4, the IC50 worked out at 1600 nM. At Beta-secretase 1, this compound had a Ki of 1 nM.

Turning to `CCc1nc(N2C[C@H]3C(=O)N(C)C(=N)N[C@@]3(c3cc(-c4cccc(C#N)c4)cs3)C2)ncc1F`, at Cytochrome P450 3A4, half-maximal inhibition (IC50) required 900 nM. Besides, in the data set with Rattus norvegicus [2], the Activity is recorded as 49%. In addition, at Beta-secretase 1, the Ki is 1 nM.

`CN1C(=N)N[C@@]2(c3cc(-c4cccc(Cl)c4)cs3)CN(c3ncc(F)cn3)C[C@H]2C1=O` had a concentration for half-maximal inhibition (IC50) against Cytochrome P450 3A4 of 1200 nM. Besides, the Ki at Beta-secretase 1 amounted to 1 nM.

On to `CN1C(=N)N[C@@]2(c3cc(Br)cs3)CN(c3ncc(F)cn3)C[C@H]2C1=O`, for which the IC50 against Cytochrome P450 3A4 came out at 900 nM. Also, the inhibitory constant (Ki) on Beta-secretase 1 worked out at 100 nM.

`CN1C(=N)N[C@@]2(c3cc(-c4cccc(C#N)c4)cs3)CN(c3ncc(F)c(N4CCCC4)n3)C[C@H]2C1=O`: the IC50 against Cytochrome P450 3A4 was above 30000 nM. In the data set on Rattus norvegicus [2], the Activity is 2%. The compound also yielded a Ki on Beta-secretase 1 of 3 nM.

Turning to `CN1C(=N)N[C@@]2(c3cc(-c4ccc(F)c(C#N)c4)cs3)CN(c3ncc(F)cn3)C[C@H]2C1=O`, 5700 nM corresponded to half-maximal inhibition on Cytochrome P450 3A4 (IC50). For the same compound, on Beta-secretase 1, the affinity, expressed as Ki, was 4 nM.

Regarding `CN1C(=N)N[C@@]2(c3cc(-c4cc(F)cc(C#N)c4)cs3)CN(c3ncc(F)cn3)C[C@H]2C1=O`, it took 1600 nM to reach half-maximal inhibition on Cytochrome P450 3A4 (IC50). This compound also gave a Ki at Beta-secretase 1 of 2 nM.

As a reminder, the AUC(0-inf) is total exposure, with the tail of the curve extrapolated. The Cmax is the maximum level reached in the sampled fluid or tissue. The term bioavailability denotes dose-corrected exposure relative to a reference, in per cent. As usually defined, the clearance is the rate of elimination divided by the concentration. One may read the half-life as the time in which the quantity being followed falls by half. For the compound `Cc1nc(N2C[C@H]3C(=O)N(C)C(=N)N[C@@]3(c3cc(-c4cccc(C#N)c4)cs3)C2)nc(C)c1F`, in the data set on Rattus norvegicus [2], the Activity worked out at 54%. In data set [3], the total exposure AUC(0-inf) is 34 µM·h. For the same compound, the Cmax in data set [4] came out at 5.8 µM. The same compound returned a bioavailability in data set [5] of 54%. The compound further had a clearance in data set [6] of 5.6 mL/min/kg. The Vd in data set [7] amounted to 1 L/kg. The half-life in [8] was 2.1 h. In data set [9], the fraction unbound is 0.003. The compound further yielded a Ki on Beta-secretase 1 of 1 nM.

Consider `Cc1nc(N2C[C@H]3C(=O)N(C)C(=N)N[C@@]3(c3cc(-c4cccc(C#N)c4)cs3)C2)ncc1F`, for which, at Cytochrome P450 3A4, the IC50 turned out to be 600 nM. In addition, the Activity with Rattus norvegicus [2] came to 38%. This compound also returned an inhibition constant Ki on Beta-secretase 1 of 0.7 nM.

On to `CN1C(=N)N[C@@]2(c3cc(-c4cc(F)cc(F)c4)cs3)CN(c3ncc(F)cn3)C[C@H]2C1=O`, for which, at Cytochrome P450 3A4, it took 1000 nM to reach half-maximal inhibition (IC50). In addition, at Beta-secretase 1, the inhibition constant (Ki) stood at 10 nM.

As for `COc1nc(N2C[C@H]3C(=O)N(C)C(=N)N[C@@]3(c3cc(-c4cccc(C#N)c4)cs3)C2)nc(C)c1F`, the IC50 on Cytochrome P450 3A4 stood at 11000 nM. At Beta-secretase 1, this compound returned a Ki of 0.7 nM.

Turning to `CCOc1nc(N2C[C@H]3C(=O)N(C)C(=N)N[C@@]3(c3cc(-c4cccc(C#N)c4)cs3)C2)ncc1F`, half-maximal inhibition on Cytochrome P450 3A4 (IC50) was put at 700 nM. In addition, the Activity with Rattus norvegicus [1] came out at 20%. The Ki on Beta-secretase 1 turned out to be 1 nM.

Regarding `CN1C(=N)N[C@@]2(c3cc(-c4ccc(Cl)c(C#N)c4)cs3)CN(c3ncc(F)cn3)C[C@H]2C1=O`, the IC50 at Cytochrome P450 3A4 amounted to 5500 nM. On Beta-secretase 1, this compound gave a Ki of 10 nM.
